Peptide text beside a SMILES is read from it. * marks the point of attachment. X3 = CC[C@H](C)[C@@H](C(=O)*)N(C(=O)[C@H](CCCNC(=N)N)NC(=O)CCCCCNC(=O)[C@@H](N)CCCNC(=N)N)C(=O)[C@H](CCCNC(=N)N)NC(=O)CCCCCNC(=O)[C@@H](N)CCCNC(=N)N
Tests used:
[1] = tested on: Escherichia coli; assay: Antibacterial activity against multi-drug resistant Escherichia coli NMI 3898/15 assessed as reduction in microbial growth incubated for 20 hrs; type: functional; settings: NMI 3898/15, 20 h
Outline: (§1)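 Broth microdilution MIC (modified Hancock protocol) in non-binding polystyrene plates. Inoculum ~2 × 10^5 CFU/mL in Mueller-Hinton broth with Mg²⁺ and Ca²⁺ at 4 mg/L each. Compounds dissolved in water, diluted in 0.01% acetic acid/0.2% BSA (final), added as 10× stocks. Covered plates incubated 20 h at 35 °C (± 2 °C) with 220 rpm circular shaking before MIC read.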

[2] = tested on: Escherichia coli; assay: Antibacterial activity against multi-drug resistant Escherichia coli NMI 3548/14 assessed as reduction in microbial growth incubated for 20 hrs; type: functional; settings: NMI 3548/14, 20 h; outline: as §1
[3] = tested on: Klebsiella pneumoniae; assay: Antibacterial activity against multi-drug resistant Klebsiella pneumoniae NMI 2697/14 assessed as reduction in microbial growth incubated for 20 hrs; type: functional; settings: NMI 2697/14, 20 h; outline: as §1
[4] = tested on: Klebsiella pneumoniae; assay: Antibacterial activity against multi-drug resistant Klebsiella pneumoniae NMI 3081/09 assessed as reduction in microbial growth incubated for 20 hrs; type: functional; settings: NMI 3081/09, 20 h; outline: as §1
[5] = Hemolytic activity against RBC (unknown origin) at 100 uM; type: ADME, cell-based, Erythrocyte; settings: red blood cells (erythrocytes); read-out: Activity
[6] = tested on: Staphylococcus aureus; assay: Antibacterial activity against Staphylococcus aureus ATCC 29213 assessed as reduction in microbial growth incubated for 20 hrs; type: functional; settings: ATCC 29213, 20 h
Outline: (§2)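 Broth microdilution MIC after a modified Hancock protocol for cationic peptides, in non-binding polystyrene plates. Inoculum ~2 × 10^5 CFU/mL in Mueller-Hinton broth with Mg²⁺ and Ca²⁺ at 4 mg/L each. Compounds dissolved in water, diluted in 0.01% acetic acid, 0.2% BSA (final), added as 10× aliquots. Covered plates incubated 20 h at 35 °C (± 2 °C) with shaking at 220 rpm. MIC read as lowest inhibiting concentration.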

[7] = tested on: Escherichia coli; assay: Antibacterial activity against Escherichia coli ATCC 25922 assessed as reduction in microbial growth incubated for 20 hrs; type: functional; settings: ATCC 25922, 20 h; outline: as §1
[8] = tested on: Klebsiella pneumoniae; assay: Antibacterial activity against Klebsiella pneumoniae ATCC 13883 assessed as reduction in microbial growth incubated for 20 hrs; type: functional; settings: ATCC 13883, 20 h; outline: as §2
[9] = tested on: Acinetobacter baumannii; assay: Antibacterial activity against Acinetobacter baumannii ATCC 19606 assessed as reduction in microbial growth incubated for 20 hrs; type: functional; settings: ATCC 19606 = CIP 70.34 = JCM 6841, 20 h; outline: as §2
[10] = tested on: Escherichia coli; assay: Antibacterial activity against Escherichia coli lacking a functional SbmA assessed as reduction in microbial growth incubated for 20 hrs; outline: as §2
[11] = tested on: Pseudomonas aeruginosa; assay: Antibacterial activity against Pseudomonas aeruginosa PAO1 assessed as reduction in microbial growth incubated for 20 hrs; type: functional; settings: PAO1, 20 h; outline: as §2

Row | Compound | MIC [1] [µg/mL] | MIC [2] [µg/mL] | MIC [3] [µg/mL] | MIC [4] [µg/mL] | hemolysis at 100 µM [5] [%] | MIC [6] [µg/mL] | MIC [7] [µg/mL] | MIC [8] [µg/mL] | MIC [9] [µg/mL] | MIC [10] [µg/mL] | MIC [11] [µg/mL]
1 | CN(C)c1cc(NC(=O)CNC(C)(C)C)c(O)c2c1C[C@H]1C[C@H]3[C@H](N(C)C)C(O)=C(C(N)=O)C(=O)[C@@]3(O)C(O)=C1C2=O [TIGECYCLINE] | 0.5 | 16 | 0.5 | 2 |  |  |  |  |  |  | 
2 | C[C@H]1[C@H](NC(=O)/C(=N\OC(C)(C)C(=O)O)c2csc(N)n2)C(=O)N1S(=O)(=O)O [AZTREONAM] | 8 | > 16 | 16 | > 256 |  |  |  |  |  |  | 
3 | CC[C@@H](C)[C@@H](NC(=O)[C@@H](CCCCN)NC(=O)[C@@H]([C@H](C)CC)N(C(=O)[C@@H](CCCNC(=N)N)NC(=O)CCCCCNC(=O)[C@H](N)CCCNC(=N)N)C(=O)[C@@H](CCCNC(=N)N)NC(=O)CCCCCNC(=O)[C@H](N)CCCNC(=N)N)C(=O)N[C@H](CC(C)C)C(=O)N[C@H](Cc1ccccc1)C(=O)N[C@H](CCC(N)=O)C(=O)N[C@H](CC(N)=O)C(=O)N[C@H](CCCNC(=N)N)C(=O)N[C@H](CCCNC(=N)N)C(=O)N[C@H](CCSC)C(=O)N[C@H](CCCCN)C(=O)N[C@H](Cc1c[nH]c2ccccc12)C(=O)N[C@H](CCCCN)C(=O)N[C@H](CCCCN)C(=O)N[C@H](CSC1CC(=O)N(CCC(=O)NCCOCCOC(=O)N[C@H](CS)C(=O)N[C@@H](C(=O)N[C@H](CS)C(=O)N[C@H](C)C(=O)N[C@@H](C(=O)N[C@H](C)C(=O)N[C@H](CS)C(=O)N[C@@H](C(=O)N[C@H](CS)C(=O)N[C@@H](C(N)=O)[C@H](C)O)[C@H](C)O)[C@H](C)O)[C@H](C)O)C1=O)C(N)=O (some centres not stated) | 8 | 8 | 64 | 16 | 1.6 | 32 | 8 | 16 | 4 | 8 | 8
4 | CC[C@@H](C)[C@@H](NC(=O)[C@H]1CCCN1C(=O)[C@@H](CCCNC(=N)N)NC(=O)[C@H]1CCCN1C(=O)[C@@H](Cc1cnc[nH]1)NC(=O)[C@@H](CO)NC(=O)[C@H](NC(=O)[C@H]1CCCN1C(=O)[C@@H](CCCNC(=N)N)NC(=O)[C@H]1CCCN1C(=O)[C@@H](CO)NC(=O)[C@@H](Cc1ccc(O)cc1)NC(=O)[C@H]1CCCN1C(=O)[C@@H](CCCNC(=N)N)NC(=O)[C@H]1CCCN1C(=O)[C@@H](CCCNC(=N)N)NC(=O)CCCCCNC(=O)[C@H](N)CCCNC(=N)N)[C@H](C)O)C(=O)N[C@H](CCCNC(=N)N)C(=O)N[C@@H](C(=O)N[C@H](CSC1CC(=O)N(CCC(=O)NCCOCCOC(=O)N[C@H](CS)C(=O)N[C@@H](C(=O)N[C@H](CS)C(=O)N[C@H](C)C(=O)N[C@@H](C(=O)N[C@H](C)C(=O)N[C@H](CS)C(=O)N[C@@H](C(=O)N[C@H](CS)C(=O)N[C@@H](C(N)=O)[C@H](C)O)[C@H](C)O)[C@H](C)O)[C@H](C)O)C1=O)C(N)=O)C(C)C (some centres not stated) | 32 to 64 | 32 | ≥ 64 | 64 | < 1 | > 64 | 32 | 8 to 16 | 64 | 64 | > 64
5 | CC[C@H](C)[C@H](NC(=O)[C@H](CCCCN)NC(=O)[C@H]([C@@H](C)CC)N(C(=O)[C@H](CCCNC(=N)N)NC(=O)CCCCCNC(=O)[C@@H](N)CCCNC(=N)N)C(=O)[C@H](CCCNC(=N)N)NC(=O)CCCCCNC(=O)[C@@H](N)CCCNC(=N)N)C(=O)N[C@@H](CC(C)C)C(=O)N[C@@H](Cc1ccccc1)C(=O)N[C@@H](CCC(N)=O)C(=O)N[C@@H](CC(N)=O)C(=O)N[C@@H](CCCNC(=N)N)C(=O)N[C@@H](CCCNC(=N)N)C(=O)N[C@@H](CCSC)C(=O)N[C@@H](CCCCN)C(=O)N[C@@H](Cc1c[nH]c2ccccc12)C(=O)N[C@@H](CCCCN)C(=O)N[C@@H](CCCCN)C(=O)N[C@@H](CS)C(=O)N[C@H](C(=O)N[C@@H](CS)C(=O)N[C@@H](C)C(=O)N[C@H](C(=O)N[C@@H](C)C(=O)N[C@@H](CS)C(=O)N[C@H](C(=O)N[C@@H](CS)C(=O)N[C@H](C(N)=O)[C@@H](C)O)[C@@H](C)O)[C@@H](C)O)[C@@H](C)O (X3-KILFQNRRMKWKKCTCATACTCT-NH2) | ≥ 64 | 32 | > 64 | > 64 | < 1 | > 64 | 16 | 8 | 16 | 16 | 32
6 | O=C(O)c1cn(C2CC2)c2cc(N3CCNCC3)c(F)cc2c1=O [CIPROFLOXACIN] | > 32 |  | 2 | > 32 |  |  |  |  |  |  | 
7 | CN(C)[C@@H]1C(O)=C(C(N)=O)C(=O)[C@@]2(O)C(O)=C3C(=O)c4c(O)cccc4[C@@](C)(O)[C@H]3C[C@@H]12 [TETRACYCLINE] | 64 | 8 | 16 | > 256 |  |  |  |  |  |  | 
8 | CC1(C)S[C@@H]2[C@H](NC(=O)[C@H](N)c3ccccc3)C(=O)N2[C@H]1C(=O)O [AMPICILLIN] | > 256 | > 128 | > 128 | > 256 |  |  |  |  |  |  | 

— ChEMBL document CHEMBL4390654, “Microwave-assisted solid-phase synthesis of antisense acpP peptide nucleic acid-peptide conjugates active against colistin- and tigecycline-resistant E. coli and K. pneumoniae” (Eur J Med Chem, 2019)
